Data as given in ChEMBL document CHEMBL5376016, “Synthesis of novel rapanone derivatives via organocatalytic reductive C-alkylation: biological evaluation of antioxidant properties, in vivo zebrafish embryo toxicity, and docking studies” (RSC Med Chem, 2024).

Assays:
[1] = Antioxidant activity assessed as ABTS radical scavenging activity after 6 mins by spectrophotometric analysis relative to control; assay type: functional; set-up: concentration or dose not given beside the values
[2] = Antioxidant activity assessed as DPPH radical scavenging activity after 30 mins by spectrophotometric analysis relative to control; assay type: functional; set-up: concentration or dose not given beside the values
In short: (§1)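 Ascorbic acid was the reference standard. For DPPH, 0.2 mM DPPH in methanol was kept in the dark, mixed with compound at 5–160 µM (DMSO stock), and incubated 30 min in the dark at room temperature, then A517 was read. %RSA = (Ac−As)/Ac×100. Triplicate runs; IC50 taken from the plot of % scavenging versus concentration.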

[3] = Acute toxicity in zebrafish embryo assessed as survival rate at 96 hrs post fertilization relative to control; set-up: species or system Danio rerio; concentration or dose not given beside the values; conditions: in vivo
In short: (§2)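 Lethality endpoints were coagulation and absence of heartbeat, checked by inverted microscope. Survival was compared with untreated embryos across three independent experiments; mean ± SD, ANOVA.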

[4] = Acute toxicity in zebrafish embryo assessed as survival rate at 20 uM measured after 96 hrs post fertilization relative to control; set-up: species or system Danio rerio; conditions: in vivo; in short: as §2
[5] = Antioxidant activity assessed as DPPH radical scavenging activity after 30 mins by spectrophotometric analysis; assay type: functional; in short: as §1
[6] = Antioxidant activity assessed as ABTS radical scavenging activity after 6 mins by spectrophotometric analysis; assay type: functional
[7] = Acute toxicity in zebrafish embryo assessed as survival rate at 160 uM measured after 96 hrs post fertilization relative to control; set-up: species or system Danio rerio; conditions: in vivo; in short: as §2
[8] = Acute toxicity in zebrafish embryo assessed as hatching rate at 20 to 160 uM measured after 48 hrs post fertilization relative to control; set-up: species or system Danio rerio; conditions: in vivo, dose 20-160 µM
In short: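 Controls were water and water with 0.5% DMSO. Incubation at 26.8 ± 1 °C, 20 embryos per well. Hatching scored over 0–96 hpf under an inverted microscope. Triplicate, three independent experiments; mean ± SD; ANOVA.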

[9] = Acute toxicity in zebrafish embryo assessed as morphological changes at upto 160 uM measured after 48 hrs post fertilization relative to control; set-up: species or system Danio rerio; conditions: in vivo
In short: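 Wild-type Danio rerio embryos were exposed in milli-Q water with compound dissolved in DMSO (≤0.25 v/v final). Controls were milli-Q water and water with DMSO. Embryos were held at 26.8 ± 1 °C and scored by inverted microscope at 24–96 hpf, after exposure at 160 µM, for bent spine, yolk sac edema, pericardial edema, short tail and bent tail.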

SMILES | Activity [1] [%] | Activity [2] [%] | survival at 96 h ([3]; read-out: Activity) [%] | survival at 96 h, 20 µM [4] [%] | IC50 [5] [µM] | IC50 [6] [µM] | survival at 96 h, 160 µM [7] [%] | Activity [8] [%] | Activity [9] | survival at 96 h ([3]; read-out: Survival) [%]
CCCCCCCCCCCC1=C(O)C(=O)C(Cc2c(OC)cc(OC)cc2OC)=C(O)C1=O | 80.2 | 71.1 | 70 | 52 | 3.07 | 2.6 | 70 | 75.66 | Non-Toxic | 
CCCCCCCCCCCC1=C(O)C(=O)C(CC(C)C)=C(O)C1=O | 80.2 | 80 | 70 | 52 | 2.48 |  | 70 | 75.66 | Non-Toxic | 
CCCCCCCCCCCC1=C(O)C(=O)C(Cc2ccc(N(C)C)cc2)=C(O)C1=O | 75.1 | 71.1 | 70 | 52 | 3.37 | 2.91 | 70 | 75.66 | Non-Toxic | 
CCCCCCCCCCCC1=C(O)C(=O)C(Cc2ccccc2O)=C(O)C1=O | 75.1 | 71.1 | 70 | 52 | 3.05 | 2.87 | 70 | 75.66 | Non-Toxic | 
CCCCCCCCCCCC1=C(O)C(=O)C(Cc2cc(Cl)ccc2Cl)=C(O)C1=O | 52.1 | 50.3 |  |  | 4.69 | 5.32 |  | 51.33 | Non-Toxic | > 90
CCCCCCCCCCCC1=C(O)C(=O)C(Cc2ccccc2)=C(O)C1=O | 80.2 | 71.1 | 70 | 52 | 3.18 | 2.71 | 70 | 75.66 | Non-Toxic | 
CCCCCCCCCCCC1=C(O)C(=O)C(Cc2ccc(C(C)C)cc2)=C(O)C1=O | 87.2 | 86 | 70 | 52 | 1.9 | 1.91 | 70 | 75.66 | Non-Toxic | 
CCCCCCCCCCCC1=C(O)C(=O)C(Cc2ccc([N+](=O)[O-])cc2)=C(O)C1=O | 52.1 | 50.3 |  |  | 4.9 | 5.25 |  | 51.33 | Non-Toxic | > 90
CCCCCCCCCCCC1=C(O)C(=O)C(Cc2ccc(Cl)cc2Cl)=C(O)C1=O | 52.1 | 50.3 |  |  | 4.74 | 4.43 |  | 51.33 | Non-Toxic | > 90
CCCCCCCCCCCC1=C(O)C(=O)C(Cc2ccccc2[N+](=O)[O-])=C(O)C1=O | 52.1 | 50.3 |  |  | 4.76 | 5.34 |  | 51.33 | Non-Toxic | > 90
CCCCCCCCCCCC1=C(O)C(=O)C(CCCl)=C(O)C1=O | 52.1 | 50.3 |  |  | 4.6 | 4.41 |  | 51.33 | Non-Toxic | > 90
CCCCCCCCCCCC1=C(O)C(=O)C(Cc2ccc(C)cc2)=C(O)C1=O | 90.3 | 89.4 | 70 | 52 | 1.81 | 1.81 | 70 | 75.66 | Non-Toxic | 
CCCCCCCCCCCC1=C(O)C(=O)C(Cc2ccccc2Br)=C(O)C1=O | 52.1 | 50.3 |  |  | 4.57 | 5.54 |  | 51.33 | Non-Toxic | > 90
CCCCCCCCCCCC1=C(O)C(=O)C(CC)=C(O)C1=O | 80.2 | 80 | 70 | 52 | 2.61 | 2.44 | 70 | 75.66 | Non-Toxic | 
CCCCCCCCCCCC1=C(O)C(=O)C(Cc2ccc(O)cc2)=C(O)C1=O | 75.1 | 80 | 70 | 52 | 2.83 | 2.7 | 70 | 75.66 | Non-Toxic | 
CCCCCCCCCCCC1=C(O)C(=O)C(Cc2ccc(C#N)cc2)=C(O)C1=O | 52.1 | 50.3 |  |  | 4.58 | 5.15 |  | 51.33 | Non-Toxic | > 90
CCCCCCCCCCCC1=C(O)C(=O)C(Cc2c(Cl)cccc2Cl)=C(O)C1=O | 52.1 | 50.3 |  |  | 4.87 | 5.21 |  | 51.33 | Non-Toxic | > 90
C#Cc1ccccc1CC1=C(O)C(=O)C(CCCCCCCCCCC)=C(O)C1=O | 52.1 | 50.3 |  |  | 4.94 | 4.96 |  | 51.33 | Non-Toxic | > 90
CCCCCCCCCCCC1=C(O)C(=O)C(Cc2ccccc2F)=C(O)C1=O | 52.1 | 50.3 |  |  | 4.62 | 5.44 |  | 51.33 | Non-Toxic | > 90
CCCCCCCCCCCC1=C(O)C(=O)C(Cc2ccccc2C#N)=C(O)C1=O | 52.1 | 50.3 |  |  | 4.43 | 5.01 |  | 51.33 | Non-Toxic | > 90
CCCCCCCCCCCC1=C(O)C(=O)C(Cc2ccccc2C)=C(O)C1=O | 80.2 | 80 | 70 | 52 | 2.51 | 2.05 | 70 | 75.66 | Non-Toxic | 
CCCCCCCCCCCC1=C(O)C(=O)C(Cc2cc(OC)c(OC)c(OC)c2)=C(O)C1=O | 80.2 | 80 | 70 | 52 | 2.95 | 2.48 | 70 | 75.66 | Non-Toxic | 
CCCCCCCCCCCC1=C(O)C(=O)C(Cc2ccc(Cl)c(Cl)c2)=C(O)C1=O | 52.1 | 50.3 |  |  | 4.87 | 5.09 |  | 51.33 | Non-Toxic | > 90
CCCCCCCCCCCC1=C(O)C(=O)C(Cc2cccc([N+](=O)[O-])c2)=C(O)C1=O | 52.1 | 50.3 |  |  | 4.8 | 5.36 |  | 51.33 | Non-Toxic | > 90
CCCCCCCCCCCC1=C(O)C(=O)C(Cc2ccc(Br)cc2)=C(O)C1=O | 52.1 | 50.3 |  |  | 4.59 | 5.14 |  | 51.33 | Non-Toxic | > 90
CCCCCCCCCCCC1=C(O)C(=O)C(Cc2ccc(F)cc2)=C(O)C1=O | 52.1 | 50.3 |  |  | 4.65 | 5.22 |  | 51.33 | Non-Toxic | > 90
CCCCCCCCCCCC1=C(O)C(=O)C(Cc2ccc(Cl)cc2)=C(O)C1=O | 52.1 | 50.3 |  |  | 4.93 | 4.99 |  | 51.33 | Non-Toxic | > 90
O=C1O[C@H]([C@@H](O)CO)C(O)=C1O [ASCORBIC ACID] | 91.1 | 90.2 |  |  | 1.87 | 1.42 |  |  |  | 
CCCCCCCCCCCC1=C(O)C(=O)C(Cc2ccc(OC)cc2)=C(O)C1=O | 80.2 | 71.1 | 70 | 52 | 3.16 | 2.72 | 70 | 75.66 | Non-Toxic | 
